Target: Glutamate carboxypeptidase 2 (Homo sapiens, UniProt Q04609)
Experiment: Inhibition of human recombinant N-terminal Avi-tagged glutamate carboxypeptidase 2 extracellular domain (44 to 750 amino acids) using pteroyl-di-L-glutamate substrate by HPLC method
Procedure, shortened: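 Avi-GCPII (0.2 ng) in 25 mM Bis-Tris propane, 150 mM NaCl, 0.001% octaethylene glycol monododecyl ether, pH 7.4, preincubated with inhibitor (ten concentrations) 5 min at 37 °C. Reaction started with pteroyl-di-L-glutamate (20 µl of 4 µM stock), run 20 min at 37 °C, stopped with 2-PMPA. Substrate and product separated by isocratic HPLC, detected at 281 nm; IC50 from full curves, Ki mean ± SD, duplicate or triplicate.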

Sequence of Glutamate carboxypeptidase 2 (Q04609 whole entry, the tested form may be a part): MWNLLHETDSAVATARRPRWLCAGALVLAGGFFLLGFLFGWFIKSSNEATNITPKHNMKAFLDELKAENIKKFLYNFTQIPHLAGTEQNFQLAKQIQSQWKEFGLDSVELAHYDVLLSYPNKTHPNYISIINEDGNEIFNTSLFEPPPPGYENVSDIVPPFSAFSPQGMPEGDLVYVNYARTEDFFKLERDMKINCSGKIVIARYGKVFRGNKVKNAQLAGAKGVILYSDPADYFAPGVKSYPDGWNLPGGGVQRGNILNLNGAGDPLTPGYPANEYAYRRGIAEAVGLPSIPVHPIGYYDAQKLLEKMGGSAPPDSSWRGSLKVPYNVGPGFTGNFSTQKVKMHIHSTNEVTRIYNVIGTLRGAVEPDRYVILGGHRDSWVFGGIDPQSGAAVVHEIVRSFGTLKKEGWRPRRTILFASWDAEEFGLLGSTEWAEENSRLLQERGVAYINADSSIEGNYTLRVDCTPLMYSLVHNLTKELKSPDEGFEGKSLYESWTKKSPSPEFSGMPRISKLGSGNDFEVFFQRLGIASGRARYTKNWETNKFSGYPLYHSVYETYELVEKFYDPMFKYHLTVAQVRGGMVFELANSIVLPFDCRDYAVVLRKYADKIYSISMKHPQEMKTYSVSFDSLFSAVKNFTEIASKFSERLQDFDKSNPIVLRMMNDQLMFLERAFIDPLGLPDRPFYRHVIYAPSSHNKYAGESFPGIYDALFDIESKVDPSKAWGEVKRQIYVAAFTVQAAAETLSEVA

Compound	Ki [nM]
O=C(O)CC[C@H](NC(=O)N[C@@H](CCCCNC(=O)CCOCCOCCOCCOCCOCCOCCOCCOCCNC(=O)CCCC[C@@H]1SC[C@@H]2NC(=O)N[C@@H]21)C(=O)O)C(=O)O	6.39
O=C(O)CC[C@H](NC(=O)N[C@@H](CCCCNC(=O)CCOCCOCCOCCOCCOCCOCCOCCOCCOCCOCCOCCOCCNC(=O)CCCC[C@@H]1SC[C@@H]2NC(=O)N[C@@H]21)C(=O)O)C(=O)O	10.5
CC(=O)NCCOc1ccccc1NC(=O)NCCCC[C@H](NC(=O)N[C@@H](CCC(=O)O)C(=O)O)C(=O)O	0.377
O=C(O)CC[C@H](NC(=O)N[C@@H](CCCCNC(=O)Nc1ccccc1OCCNC(=O)CCOCCOCCOCCOCCOCCOCCOCCOCCOCCOCCOCCOCCNC(=O)CCCC[C@@H]1SC[C@@H]2NC(=O)N[C@@H]21)C(=O)O)C(=O)O	7.6
CC(=O)NCCOc1ccccc1C(=O)NCCCC[C@H](NC(=O)N[C@@H](CCC(=O)O)C(=O)O)C(=O)O	0.601
O=C(O)CC[C@H](NC(=O)N[C@@H](CCCCNC(=O)c1ccccc1OCCNC(=O)CCOCCOCCOCCOCCOCCOCCOCCOCCOCCOCCOCCOCCNC(=O)CCCC[C@@H]1SC[C@@H]2NC(=O)N[C@@H]21)C(=O)O)C(=O)O	11
CC(=O)NCCOc1cc(F)ccc1C(=O)NCCCC[C@H](NC(=O)N[C@@H](CCC(=O)O)C(=O)O)C(=O)O	1.01
CC(=O)NCCOc1cc(Br)ccc1NC(=O)NCCCC[C@H](NC(=O)N[C@@H](CCC(=O)O)C(=O)O)C(=O)O	0.221
O=C(O)CC[C@H](NC(=O)N[C@@H](CCCCNC(=O)Nc1ccc(Br)cc1OCCNC(=O)CCOCCOCCOCCOCCOCCOCCOCCOCCOCCOCCOCCOCCNC(=O)CCCC[C@@H]1SC[C@@H]2NC(=O)N[C@@H]21)C(=O)O)C(=O)O	3.88
NCCCC[C@H](NC(=O)N[C@@H](CCC(=O)O)C(=O)O)C(=O)O	44.3

The remaining molecules from weak to strong by Ki, led by results:

Ki [nM]	Compound
28.1	O=C(O)CC[C@H](NC(=O)N[C@@H](CCCCNC(=O)Cc1ccccc1OCCNC(=O)CCOCCOCCOCCOCCOCCOCCOCCOCCOCCOCCOCCOCCNC(=O)CCCC[C@H]1SC[C@H]2NC(=O)N[C@H]21)C(=O)O)C(=O)O
3.42	O=C(O)CC[C@H](NC(=O)N[C@@H](CCCCN(Cc1ccccc1)C(=O)CCOCCOCCOCCOCCOCCOCCOCCOCCOCCOCCOCCOCCNC(=O)CCCC[C@@H]1SC[C@@H]2NC(=O)N[C@@H]21)C(=O)O)C(=O)O
1.58	CC(=O)NCCOc1ccccc1CC(=O)NCCCC[C@H](NC(=O)N[C@@H](CCC(=O)O)C(=O)O)C(=O)O
0.722	CC(=O)NCCOc1cc(Cl)ccc1C(=O)NCCCC[C@H](NC(=O)N[C@@H](CCC(=O)O)C(=O)O)C(=O)O
0.6	CC(=O)NCCOc1cc(I)ccc1C(=O)NCCCC[C@H](NC(=O)N[C@@H](CCC(=O)O)C(=O)O)C(=O)O
0.312	CC(=O)N(CCCC[C@H](NC(=O)N[C@@H](CCC(=O)O)C(=O)O)C(=O)O)Cc1ccccc1
0.268	CC(=O)NCCOc1cc(Br)ccc1C(=O)NCCCC[C@H](NC(=O)N[C@@H](CCC(=O)O)C(=O)O)C(=O)O
0.174	CC(=O)NCCCC[C@H](NC(=O)N[C@@H](CCC(=O)O)C(=O)O)C(=O)O
0.0449	CC(=O)N(CCCC[C@H](NC(=O)N[C@@H](CCC(=O)O)C(=O)O)C(=O)O)Cc1ccc(Br)cc1
